In paper PMC7111275 (European Journal of Medicinal Chemistry, 2013):

How the values were obtained:
[1] = tested on: hepatitis C virus (HCV) replicon in Huh 7 cells; assay: Subgenomic HCV replicon system in Huh 7 cells; type: cell-based; conditions: 10 μM
Outline: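 Huh 7 Clone B cells carrying subgenomic HCV replicon RNA were seeded at 3000 cells/well and given test compound at 10 μM in triplicate immediately after seeding. After 5 days at 37 °C in 5% CO2, total RNA was extracted. Replicon RNA was measured against an rRNA internal control by one-step multiplex real-time RT-PCR. ΔCt was taken versus the no-drug control, where ΔCt 3.3 = 1-log reduction; rRNA ΔCt gave cytotoxicity. 2′-C-Me-C at 10 μM served as the control.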

HIV = assay: Anti-HIV activity in cellular assay; type: cell-based; conditions: Human immunodeficiency virus 1, read-out: Anti-HIV activity EC90
[2] = tested on: PBMC, human lymphoblastoid CEM and Vero cells; assay: Cytotoxicity testing in PBMC, CEM and Vero cells; type: cell-based; conditions: at 100 μM
Hel cells = conditions: at 100 μM, Hel cell cultures

SMILES | Anti-HCV activity (in words) [1] | EC90 (HIV) [µM] | Cytotoxicity (in words) [2] | Cytotoxicity (in words) (Hel cells)
CC(C)(C)C(=O)OCOP(=O)(C/C=C/Cn1ccc(N)nc1=O)OCOC(=O)C(C)(C)C [Compound 8a, (E)-N^1-(4′-Bis(POM)phosphinyl-2′-butenyl)-cytosine] | pronounced anti-HCV activity | > 100 | without significant cytotoxicity | 
COC(=O)c1nccn(C/C=C/CP(=O)(OCOC(=O)C(C)(C)C)OCOC(=O)C(C)(C)C)c1=O [Compound 13, (E)-N^1-(4′-Bis(POM)-phosphinylbut-2′-enyl)-3-oxo-pyrazine-2-methylester] | pronounced anti-HCV activity |  | without significant cytotoxicity | 
CC(C)(C)C(=O)OCOP(=O)(C/C=C/Cn1ccnc(C(N)=O)c1=O)OCOC(=O)C(C)(C)C [Compound 14, (E)-N^1-(4′-Bis(POM)-phosphinylbut-2′-enyl)-3-oxo-pyrazine-2-carboxamide] | pronounced anti-HCV activity |  | without significant cytotoxicity | 
CC(C)(C)C(=O)OCOP(=O)(C/C=C/Cn1cc(C(=O)O)nn1)OCOC(=O)C(C)(C)C [Compound 24, (E)-1-(4′-Bis(POM)-phosphinylbut-2′-enyl)-4-(carboxylic acid)-1,2,3-triazole] | pronounced anti-HCV activity |  | without significant cytotoxicity | 
CC(C)(C)C(=O)OCOP(=O)(C/C=C/Cn1cc(CO)nn1)OCOC(=O)C(C)(C)C [Compound 31, (E)-1-(4′-Bis(POM)-phosphinylbut-2′-enyl)-4-(hydroxymethyl)-1,2,3-triazole] |  |  |  | no observed cytotoxicity
